The source made the active and inactive calls. No cut-off for these calls is given here.
Experiments:
[1] = biological target: T1, Kappa-type opioid receptor (Homo sapiens, UniProt P41145); assay: Agonist activity at human kappa opioid receptor tranfected in U2OS cells co-transfected with arrestin2-EFC assessed as induction of beta arrestin2 recruitment incubated for 90 mins by Synergy HT luminometer; format: functional, cell-based
In short: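 PathHunter enzyme-fragment complementation in U2OS cells stably expressing hKOR and βarrestin2, grown in MEM with 10% FBS, geneticin and hygromycin B, run per manufacturer's protocol. Concentration–response curves were fit by three-parameter nonlinear regression, normalized to vehicle and to maximal stimulation by the reference agonist U69,593 on the same plate. 2–4 replicates per experiment; n ≥ 3 independent experiments; 95% CI.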

[2] = biological target: T1, Kappa-type opioid receptor; assay: Agonist activity at recombinant human kappa opioid receptor extracted from CHO cell membrane assessed as induction of [35S]GTPgammaS binding incubated for 1 hr by TopCount NXT Microplate Scintillation and Luminescence Counter analysis; format: functional, cell membranes
[3] = biological target: T1, Kappa-type opioid receptor; assay: Agonist activity at human kappa opioid receptor tranfected in U2OS cells co-transfected with arrestin2-EFC assessed as induction of beta arrestin2 recruitment by measuring maximum efficacy incubated for 90 mins by Synergy HT luminometer relative to […]; format: functional, cell-based
In short: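 PathHunter enzyme-fragment complementation in U2OS cells stably expressing hKOR and βarrestin2, grown in MEM with 10% FBS, geneticin and hygromycin B, run per manufacturer's protocol. Concentration–response curves were fit by three-parameter nonlinear regression, normalized to vehicle and to maximal stimulation by the reference agonist U69,593 on the same plate.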

[4] = biological target: T1, Kappa-type opioid receptor; assay: Agonist activity at recombinant human kappa opioid receptor extracted from CHO cell membrane assessed as induction of [35S]GTPgammaS binding by measuring maximum efficacy at 10 uM incubated for 1 hr by TopCount NXT Microplate Scintillation and Luminescence Counter analysis relative to U69,593; format: functional, cell membranes
[5] = Metabolic stability in human liver microsome assessed as half life at 1 uM by LC-MS/MS analysis; format: ADME, microsomes; conditions: for half-life at 1 µM: liver microsomes; for t1/2: microsomes, 1 µM
In short: (§1)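 Hepatic microsomes (1 mg/mL) were incubated with 1 μM compound at 37 °C with continuous shaking. Reactions were quenched with acetonitrile at 5-min intervals over 1 h and filtered. Half-life was determined by LC-MS/MS.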

[6] = Metabolic stability in mouse liver microsome assessed as half life at 1 uM by LC-MS/MS analysis; format: ADME; conditions: liver microsomes; in short: as §1
[7] = biological target: Mu-type opioid receptor (Homo sapiens) (UniProt P35372); assay: Binding affinity to Mu opioid receptor (unknown origin) assessed as inhibition of [3H]-D-Ala2,N-MePhe4,Gly-ol-enkephalin binding at 10 uM by radioligand binding assay relative to control
Chain of Mu-type opioid receptor (Homo sapiens) (P35372 whole entry): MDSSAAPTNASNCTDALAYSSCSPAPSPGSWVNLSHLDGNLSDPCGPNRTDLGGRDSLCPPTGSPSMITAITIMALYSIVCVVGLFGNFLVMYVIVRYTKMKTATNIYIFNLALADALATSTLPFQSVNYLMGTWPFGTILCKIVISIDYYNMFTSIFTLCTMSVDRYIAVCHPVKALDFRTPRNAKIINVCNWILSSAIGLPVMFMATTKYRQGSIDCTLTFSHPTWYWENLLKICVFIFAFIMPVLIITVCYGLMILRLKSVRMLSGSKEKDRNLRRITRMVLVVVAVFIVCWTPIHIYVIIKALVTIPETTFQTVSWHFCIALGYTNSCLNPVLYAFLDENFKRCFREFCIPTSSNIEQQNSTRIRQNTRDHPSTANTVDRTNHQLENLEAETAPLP

[8] = biological target: T1, Kappa-type opioid receptor; assay: Binding affinity to kappa opioid receptor (unknown origin) assessed as inhibition of [3H]-[…] binding at 10 uM by radioligand binding assay relative to control; conditions: filed as agonist
[9] = biological target: T1, Kappa-type opioid receptor; assay: Displacement of [3H]-[…] from kappa opioid receptor (unknown origin) assessed as inhibition constant by radioligand binding assay
[10] = biological target: Delta-type opioid receptor (Homo sapiens) (UniProt P41143); assay: Binding affinity to delta opioid receptor (unknown origin) assessed as inhibition of [3H]-D-Ala2,D-Leu5-enkephalin binding at 10 uM by radioligand binding assay relative to control
Chain of Delta-type opioid receptor (Homo sapiens) (P41143 whole entry): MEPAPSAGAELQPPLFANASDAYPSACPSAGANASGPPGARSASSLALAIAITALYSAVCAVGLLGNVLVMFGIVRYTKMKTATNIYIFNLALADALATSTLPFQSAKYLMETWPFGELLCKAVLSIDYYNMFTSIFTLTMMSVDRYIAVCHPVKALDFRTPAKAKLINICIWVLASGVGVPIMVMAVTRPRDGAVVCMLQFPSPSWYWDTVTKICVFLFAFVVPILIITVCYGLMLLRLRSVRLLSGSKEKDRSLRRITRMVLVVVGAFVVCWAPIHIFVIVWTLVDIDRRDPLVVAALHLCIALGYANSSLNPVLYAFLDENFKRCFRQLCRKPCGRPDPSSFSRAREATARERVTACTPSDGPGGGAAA

T1 sequence (P41145 whole entry, the tested form may be a part): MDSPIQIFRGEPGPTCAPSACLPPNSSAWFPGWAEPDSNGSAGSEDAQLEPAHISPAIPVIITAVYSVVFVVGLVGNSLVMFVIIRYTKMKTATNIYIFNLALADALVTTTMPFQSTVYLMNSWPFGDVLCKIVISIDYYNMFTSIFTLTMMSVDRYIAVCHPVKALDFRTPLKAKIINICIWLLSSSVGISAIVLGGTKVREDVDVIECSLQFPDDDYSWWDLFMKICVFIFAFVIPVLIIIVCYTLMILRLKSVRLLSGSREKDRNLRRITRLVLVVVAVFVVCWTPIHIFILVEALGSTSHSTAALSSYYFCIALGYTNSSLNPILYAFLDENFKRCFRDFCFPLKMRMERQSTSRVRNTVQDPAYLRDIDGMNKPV

Cc1ccc(CCc2nnc(-c3ncccc3C)n2Cc2cccs2)cc1C(F)(F)F
EC50 [1]: 1610 nM
EC50 [2]: 13 nM
Emax ([3]; filed as agonist): 118%

Cc1ccc(/C=C/c2nnc(-c3ccccn3)n2Cc2cccs2)cc1C(F)(F)F
Emax ([4]; filed as agonist): 79%
EC50 [2]: 496 nM
half-life at 1 µM [5]: 22 min
half-life at 1 µM [6]: 30.2 min

Cc1ccc(/C=C/c2nnc(-c3nccn3C)n2Cc2nccs2)cc1C(F)(F)F
EC50 [1]: 2190 nM
Emax ([4]; filed as agonist): 309%
Emax [3]: 36%

Cc1ccc(CCc2nnc(-c3nccn3C)n2Cc2cccs2)cc1C(F)(F)F
EC50 [1]: 1020 nM
Emax ([4]; filed as agonist): 91%
EC50 [2]: 34 nM
half-life at 1 µM [5]: 3.1 min
Emax ([3]; filed as agonist): 132%
half-life at 1 µM [6]: 1.5 min

Brc1ccc(CCc2nnc(-c3ccccn3)n2Cc2cccs2)cc1
EC50 [1]: 723 nM
Emax ([4]; filed as agonist): 92%
EC50 [2]: 20 nM
Emax ([3]; filed as agonist): 93%

Cc1ccc(CCc2nnc(-c3cccnc3)n2Cc2cccs2)cc1C(F)(F)F
Emax ([4]; filed as agonist): 85%
EC50 [2]: 1880 nM

Cc1ccc(CCc2nnc(-c3ccncn3)n2Cc2cccs2)cc1C(F)(F)F
EC50 [2]: 991 nM

Cc1ccc(CCc2nnc(-c3ncccn3)n2Cc2cccs2)cc1C(F)(F)F
EC50 [1]: 2220 nM
EC50 [2]: 57 nM
Emax ([3]; filed as agonist): 150%

Cc1ccc(CCc2nnc(-c3ccccn3)n2Cc2ccco2)cc1C(F)(F)F
EC50 [1]: 803 nM
Emax ([4]; filed as agonist): 90%
EC50 [2]: 21 nM
t1/2 [5]: 0.9 min
half-life at 1 µM [6]: 0.8 min

Brc1ccccc1CCc1nnc(-c2ccccn2)n1Cc1cccs1
Emax ([4]; filed as agonist): 84%
EC50 [2]: 358 nM

Clc1ccc(CCc2nnc(-c3ccccn3)n2Cc2cccs2)cc1Cl
EC50 [1]: 319 nM
EC50 [2]: 5 nM
half-life at 1 µM [5]: 1.5 min
half-life at 1 µM [6]: 1.2 min

O=C(Cc1ccccc1)c1nnc(-c2ccccn2)n1Cc1ccco1
Emax [4]: 4%
half-life at 1 µM [5]: 8.1 min
half-life at 1 µM [6]: 1.2 min

FC(F)(F)c1ccccc1CCc1nnc(-c2ccccn2)n1Cc1cccs1
EC50 [2]: 429 nM

c1ccc(-c2nnc(CCc3cccc4ccccc34)n2Cc2cccs2)nc1
EC50 [2]: 184 nM

Cc1ccc(CCc2nnc(-c3ccccn3)n2-c2ccccc2)cc1C(F)(F)F
Activity [2]: inactive
half-life at 1 µM [5]: 1.6 min
half-life at 1 µM [6]: 1 min

Cc1ccc(CCc2nnc(-c3ccccn3)n2CC2CC2)cc1C(F)(F)F
EC50 [1]: 6220 nM
EC50 [2]: 213 nM

Brc1cccc(CCc2nnc(-c3ccccn3)n2Cc2cccs2)c1
EC50 [1]: 5610 nM
Emax ([4]; filed as agonist): 89%
EC50 [2]: 51 nM
Emax ([3]; filed as agonist): 118%

Cc1ccc(CCc2nnc(-c3ccccc3)n2Cc2cccs2)cc1C(F)(F)F
EC50 [2]: 406 nM
half-life at 1 µM [5]: 1.8 min
half-life at 1 µM [6]: 0.9 min

c1ccc(-c2nnc(-c3ccccn3)n2Cc2cccs2)cc1
half-life at 1 µM [5]: 69.7 min
half-life at 1 µM [6]: 1 min

Cc1ccc(CCc2nnc(-c3ccccn3)n2Cc2ccccn2)cc1C(F)(F)F
EC50 [1]: 8120 nM
Emax ([4]; filed as agonist): 84%
EC50 [2]: 175 nM
Emax ([3]; filed as agonist): 127%

Fc1ccc(CCc2nnc(-c3ccccn3)n2Cc2cccs2)cc1
EC50 [1]: 2640 nM
Emax ([4]; filed as agonist): 90%
EC50 [2]: 284 nM
Emax ([3]; filed as agonist): 97%

Cc1ccc(CCc2nnc(-c3ccccn3)n2Cc2ccccc2)cc1C(F)(F)F
EC50 [1]: 6740 nM
EC50 [2]: 83 nM
half-life at 1 µM [5]: 0.9 min
Emax ([3]; filed as agonist): 183%
half-life at 1 µM [6]: 1.3 min

OC(Cc1ccccc1)c1nnc(-c2ccccn2)n1Cc1ccco1 (stereo not given)
Emax [4]: 20%
half-life at 1 µM [5]: 17.4 min
half-life at 1 µM [6]: 2.5 min

c1ccc(-c2nnc(CCc3ccc4ccccc4c3)n2Cc2cccs2)nc1
EC50 [1]: 896 nM
EC50 [2]: 12 nM

Cc1ccc(CCc2nnc(-c3ccccn3)n2Cc2cccs2)cc1C(F)(F)F
inhibition [7]: 30.9%
inhibition [8]: 99.7%
EC50 [1]: 594 nM
Ki [9]: 5.8 nM
EC50 [2]: 11 nM
half-life at 1 µM [5]: 1.4 min
inhibition [10]: 30.7%
Emax ([3]; filed as agonist): 102%
half-life at 1 µM [6]: 1.5 min

Cc1ccc(/C=C/c2nnc(-c3ccccn3)n2Cc2ccco2)cc1C(F)(F)F
Emax ([4]; filed as agonist): 89%
EC50 [2]: 1170 nM
t1/2 [5]: 18 min
half-life at 1 µM [6]: 32.2 min

Cc1ccc(CCc2nnc(-c3ccccn3)n2Cc2nccs2)cc1C(F)(F)F
EC50 [1]: 1290 nM
Emax ([4]; filed as agonist): 64%
EC50 [2]: 34 nM
Emax ([3]; filed as agonist): 95%

Clc1ccc(CCc2nnc(-c3ccccn3)n2Cc2cccs2)c(Cl)c1
EC50 [1]: 5160 nM
Emax ([4]; filed as agonist): 91%
EC50 [2]: 32 nM
half-life at 1 µM [5]: 2.1 min
Emax ([3]; filed as agonist): 154%
half-life at 1 µM [6]: 2.6 min

c1ccc(CCc2nnc(-c3ccccn3)n2Cc2cccs2)cc1
Emax ([4]; filed as agonist): 76%
EC50 [2]: 926 nM
half-life at 1 µM [5]: 5.5 min
half-life at 1 µM [6]: 1.6 min

FC(Cc1nnc(-c2ccccn2)n1Cc1cccs1)c1ccccc1 (stereo not given)
Emax ([4]; filed as agonist): 82%
half-life at 1 µM [5]: 7.2 min
half-life at 1 µM [6]: 0.9 min

Cc1ccc(CCc2nnc(-c3ccc4ccccc4n3)n2Cc2cccs2)cc1C(F)(F)F
EC50 [2]: 872 nM

Cc1ccc(/C=C/c2nnc(-c3ccccn3)n2Cc2nccs2)cc1C(F)(F)F
Emax ([4]; filed as agonist): 83%
EC50 [2]: 1130 nM

Cc1ccc(CCc2nnc(-c3ccccn3)n2Cc2cccnc2)cc1C(F)(F)F
EC50 [1]: 421 nM
Emax ([4]; filed as agonist): 87%
EC50 [2]: 55 nM
half-life at 1 µM [5]: 1.7 min
Emax ([3]; filed as agonist): 119%
half-life at 1 µM [6]: 1.6 min

COc1ccc(CCc2nnc(-c3ccccn3)n2Cc2cccs2)cc1
EC50 [2]: 122 nM

Cc1ccc(CCc2nnc(-c3ccc4ccccc4c3)n2Cc2cccs2)cc1C(F)(F)F
EC50 [2]: 2960 nM

FC(Cc1ccccc1)c1nnc(-c2ccccn2)n1Cc1ccco1 (stereo not given)
half-life at 1 µM [5]: 9.1 min
half-life at 1 µM [6]: 1.9 min

Cc1ccc(CCc2nnc(-c3cccc4ccccc34)n2Cc2cccs2)cc1C(F)(F)F
EC50 [2]: 429 nM

OC(Cc1nnc(-c2ccccn2)n1Cc1cccs1)c1ccccc1 (stereo not given)
Emax [4]: 17%
half-life at 1 µM [5]: 20.7 min
half-life at 1 µM [6]: 2.6 min

Cc1ccc(CSc2nnc(-c3ccccn3)n2Cc2ccco2)cc1C(F)(F)F
t1/2 [5]: 1.1 min

Cc1ccc(CCc2nnc(-c3ccccn3)n2Cc2ccncc2)cc1C(F)(F)F
Activity [2]: inactive

Cc1ccc(/C=C/c2nnc(-c3nccn3C)n2Cc2cccs2)cc1C(F)(F)F
EC50 [2]: 787 nM

Clc1ccc(CCc2nnc(-c3ccccn3)n2Cc2cccs2)cc1
EC50 [1]: 2870 nM
Emax ([4]; filed as agonist): 86%
EC50 [2]: 33 nM
half-life at 1 µM [5]: 3.3 min
Emax ([3]; filed as agonist): 137%
half-life at 1 µM [6]: 3.3 min

Reference: ChEMBL document CHEMBL5608183, “Synthesis and evaluation of 3,4,5-trisubstituted triazoles as G protein-biased kappa opioid receptor agonists” (Eur J Med Chem, 2024)
